A short description of data set [1]: Stability in human plasma assessed as compound remaining relative to control. Type of data set: ADME, cell-free.
A short description of data set [2]: Stability in mouse plasma assessed as compound remaining relative to control. It counts as ADME, cell-free.
Data set [3] in a line: Solubility in PBS buffer. It counts as physicochemical.
The target of another data set is PRMT5/MEP50 complex (Homo sapiens, UniProt O14744). Briefly: Displacement of fluorophore-labeled RIOK1 from human PRMT5/WDR77 hetero octameric complex expressed in Sf9 cells by competition fluorescence polarization (FP) assay. For orientation: Polarisation of emitted light reports the rotation of a fluorescent probe.
Data set [4] has as its target T1, Protein arginine N-methyltransferase 5 (Homo sapiens, UniProt O14744). Nature of the data set: Covalent inhibition of human PRMT5 assessed as initial binding constant by LC-MS analysis.
Data set [5] addresses Methylosome protein WDR77 (Homo sapiens) (UniProt Q9BQA1). Nature of the data set: Binding affinity to human wild type WDR77 assessed as increase in protein mass by deconvoluted mass spectra analysis. Put shortly: (§1)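 Purified untagged PRMT5:WDR77 (Sf9 co-expressed) exchanged into 10 mM HEPES 7.4, 150 mM NaCl, 1 mM TCEP. Protein diluted to 10 μM; 10 μL protein plus 1 μL compound (0.5 mM stock in DMSO) or DMSO in 90 μL buffer, 4 h at RT. Intact mass by LC-ToF on C4 column at 80 °C, positive ESI, spectra deconvoluted by MaxEnt1.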

The subject of data set [6] is Protein arginine N-methyltransferase 5 (Homo sapiens), O14744 [C278A]. Briefly: Binding affinity to human PRMT5 C278A mutant assessed as increase in protein mass by deconvoluted mass spectra analysis. Put shortly: as §1
Data set [7] in a line: Displacement of fluorophore-labeled RIOK1 from human PRMT5 C278A mutant/WDR77 hetero octameric complex expressed in Sf9 cells by competition fluorescence polarization (FP) assay. The gist of the method:
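Competition FP with Sf9-expressed untagged PRMT5:WDR77 (WT or C278A) at 200 nM protomer and 10 nM fluorophore-labeled RIOK1 PBM peptide probe. […] Incubated at RT, read at 40 min, 8-point dose range, triplicate. Normalized to DMSO (100) and unlabeled peptide control at 20 μM (0).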

Data set [8] concerns the target T1, Protein arginine N-methyltransferase 5. Nature of the data set: Binding affinity to human wild type PRMT5 assessed as increase in protein mass by deconvoluted mass spectra analysis. The gist of the method: as §1
Data set [9] has as its target PRMT5/MEP50 complex (Homo sapiens) (UniProt O14744+Q9BQA1). Briefly: Displacement of full-length pICIn protein from human PRMT5/WDR77 hetero octameric complex at 2 uM pretreated by SPR competition assay. A general note: In SPR one partner is held on a chip, and binding of the other changes the refractive index at the surface.
For data set [10], the target named is T1, Protein arginine N-methyltransferase 5. Briefly: Covalent inhibition of human PRMT5 assessed maximum potential inactivation rate by LC-MS analysis.
Data set [11] has the same target. Nature of the data set: Covalent inhibition of human PRMT5 assessed as Kinact/Ki ratio by LC-MS analysis.
Data set [12] in a line: Disruption of human N-terminal SmBiT peptide-tagged PRMT5/N-terminal LgBiT tagged RIOK1 complex expressed in intact HEK293T cells measured after 40 mins by NanoBiT assay. Conditions: HEK-293T. Type of data set: cell-based.

Each structure is given as a SMILES string. Converted amounts (≈) assume the structure as drawn. The source made the active and inactive calls. The calls are words filed in the database; no cut-off is given here.

What is called solubility is how much of the substance goes into solution per volume. The low end stands for little dissolved substance, the high end for much dissolved substance. For orientation: IC50 means the concentration needed to halve the response being measured. A higher IC50 goes with lower potency.

T1 sequence (O14744 whole entry): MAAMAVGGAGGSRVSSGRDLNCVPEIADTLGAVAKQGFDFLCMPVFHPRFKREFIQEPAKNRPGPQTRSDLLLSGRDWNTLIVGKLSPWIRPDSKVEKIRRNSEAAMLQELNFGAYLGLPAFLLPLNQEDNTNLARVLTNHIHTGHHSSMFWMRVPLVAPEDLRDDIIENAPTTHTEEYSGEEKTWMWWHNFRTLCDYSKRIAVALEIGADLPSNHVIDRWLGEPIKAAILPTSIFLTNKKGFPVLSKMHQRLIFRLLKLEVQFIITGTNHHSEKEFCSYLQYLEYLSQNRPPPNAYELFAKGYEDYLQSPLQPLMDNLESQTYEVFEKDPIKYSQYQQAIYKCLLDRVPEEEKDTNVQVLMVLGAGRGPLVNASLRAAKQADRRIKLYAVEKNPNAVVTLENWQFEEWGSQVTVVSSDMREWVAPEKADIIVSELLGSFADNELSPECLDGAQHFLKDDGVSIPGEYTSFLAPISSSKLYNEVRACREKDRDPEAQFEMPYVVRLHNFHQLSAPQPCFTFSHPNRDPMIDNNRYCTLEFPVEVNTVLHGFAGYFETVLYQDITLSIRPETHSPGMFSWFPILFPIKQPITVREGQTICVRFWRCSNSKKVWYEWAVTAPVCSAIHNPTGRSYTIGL
Sequence of PRMT5/MEP50 complex (O14744 whole entry): as above
Sequence of PRMT5/MEP50 complex (Q9BQA1 whole entry, further chain): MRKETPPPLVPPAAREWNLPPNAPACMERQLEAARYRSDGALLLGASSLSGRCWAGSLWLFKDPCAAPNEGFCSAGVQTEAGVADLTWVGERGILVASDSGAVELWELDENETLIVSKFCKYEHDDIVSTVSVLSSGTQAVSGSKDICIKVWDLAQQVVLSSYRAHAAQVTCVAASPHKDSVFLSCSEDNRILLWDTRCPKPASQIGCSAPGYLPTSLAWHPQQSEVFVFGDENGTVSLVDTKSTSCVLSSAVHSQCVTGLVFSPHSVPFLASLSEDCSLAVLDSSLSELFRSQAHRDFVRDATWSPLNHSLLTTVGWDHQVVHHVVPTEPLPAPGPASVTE
Sequence of Protein arginine N-methyltransferase 5 (Homo sapiens), O14744 [C278A] (O14744 whole entry C278A): as the sequence (O14744 whole entry) above, with C278A counted along it
Sequence of Methylosome protein WDR77 (Homo sapiens) (Q9BQA1 whole entry): as the sequence (Q9BQA1 whole entry, further chain) above

As for `Cc1ccc(NC(=O)Cn2ncc(Cl)c(Cl)c2=O)cc1S(=O)(=O)NCCc1cccnc1`, the Stabilty in [1] amounted to 100%; in data set [2] it was 21%. For the same compound, in data set [3], the solubility came to 88 µM (≈ 43.7 µg/mL). On PRMT5/MEP50 complex, this compound gave an IC50 of 4.6 µM.

`Cc1ccc(NC(=O)Cn2ncc(F)c(Cl)c2=O)cc1S(=O)(=O)NCCc1ccccn1` displayed an IC50 on PRMT5/MEP50 complex of 0.37 µM.

Compound `Nc1nc2cc(CC[C@H]3C[C@@H](n4ccc5c(N)ncnc54)[C@H](O)[C@@H]3O)ccc2cc1Br` [ONAMETOSTAT] had a solubility in data set [3] of 7 µM (≈ 3.38 µg/mL).

As for `Cc1ccc(NC(=O)Cn2ncc(F)cc2=O)cc1S(=O)(=O)NCCc1ccccn1`, in data set [4], the Ki came out at 58 µM. Moreover, the IC50 on PRMT5/MEP50 complex is 35.6 µM.

On PRMT5/MEP50 complex, `Cc1ccc(NC(=O)C(C)n2ncc(Cl)c(C)c2=O)cc1S(=O)(=O)NCCc1ccccn1` (racemic) had an IC50 of more than 200 µM.

As for `Cc1ccc(NC(=O)Cn2ncc(Cl)c(Cl)c2=O)cc1S(=O)(=O)NCCc1ccncc1`, the Stabilty is reported as 92% in data set [1] and 2% in [2]. For the same compound, in data set [3], the solubility came out at 93 µM (≈ 46.2 µg/mL). The compound also displayed an IC50 at PRMT5/MEP50 complex of 2.5 µM.

Regarding `Cc1ccc(NC(=O)Cn2ncc(Cl)c(Cl)c2=O)cc1S(=O)(=O)N1CCCN(C)CC1`, the Stabilty is 84% in data set [1] and 0% in [2]. In data set [3], this compound came in with a solubility of 98 µM (≈ 47.9 µg/mL). This compound also had an IC50 at PRMT5/MEP50 complex of 5.4 µM.

For `O=C(NC[C@H](O)CN1CCc2ccccc2C1)c1cc(NC2COC2)ncn1`, in data set [3], the solubility is 101 µM (≈ 38.7 µg/mL).

`O=C(Cn1ncc(Cl)c(Cl)c1=O)Nc1cccc(S(=O)(=O)NCCc2ccccn2)c1`: the solubility in data set [3] came to 19 µM (≈ 9.16 µg/mL). The compound also displayed an IC50 at PRMT5/MEP50 complex of 19.2 µM.

Consider `Cc1ccc(N(C)C(=O)[C@H](C)n2ncc(Cl)cc2=O)cc1S(=O)(=O)NCCc1ccccn1`, for which the solubility in data set [3] worked out at 114 µM (≈ 55.9 µg/mL). In addition, on PRMT5/MEP50 complex, the IC50 is more than 200 µM.

In data set [3], `Cc1cc(C)c(S(=O)(=O)NCCc2ccccn2)cc1NC(=O)Cn1ncc(Cl)c(Cl)c1=O` displayed a solubility of 14 µM (≈ 7.15 µg/mL). The IC50 at PRMT5/MEP50 complex is 6.1 µM.

Regarding `Cc1ccc(N(C)C(=O)Cn2ncc(Cl)c(Cl)c2=O)cc1S(=O)(=O)NCCc1ccccn1`, the results for the Stabilty in data set [1] and in data set [2] were 89% and 86%, respectively. In data set [3], this compound came in with a solubility of 86 µM (≈ 43.9 µg/mL). Besides, the IC50 on PRMT5/MEP50 complex was more than 200 µM.

With `Cc1ccc(NC(=O)Cn2ncc(Cl)cc2=O)cc1S(=O)(=O)NCCc1ccccn1`, the Ki in data set [4] was found to be 36 µM. The compound further yielded an IC50 on PRMT5/MEP50 complex of 72.9 µM.

On to `Cc1ccc(NC(=O)Cn2ncc(F)c(C)c2=O)cc1S(=O)(=O)NCCc1ccccn1`, for which, on PRMT5/MEP50 complex, the IC50 was found to be 72.1 µM.

Take `Cc1cc(NC(=O)Cn2ncc(Cl)c(Cl)c2=O)cc(S(=O)(=O)NCCc2ccccn2)c1C`: the solubility in data set [3] came out at 3.7 µM (≈ 1.89 µg/mL). This compound also displayed an IC50 at PRMT5/MEP50 complex of 2.5 µM.

In turn, `Cc1cnc(NC(=O)Cn2ncc(Cl)c(Cl)c2=O)cc1S(=O)(=O)N(C)C` showed a solubility in data set [3] of 7.6 µM (≈ 3.19 µg/mL).

`Cc1ccc(NC(=O)Cn2ncc(Cl)c(Cl)c2=O)cc1S(=O)(=O)N1CCCCC1` displayed a solubility in data set [3] of 0.8 µM (≈ 0.367 µg/mL). Further, the IC50 at PRMT5/MEP50 complex is 12.7 µM.

Take `Cc1ccc(NC(=O)Cn2ncc(Cl)c(Cl)c2=O)cc1S(=O)(=O)N1CCN(C)CC1`: the Stabilty came to 72% in data set [1] and 0% in data set [2]. The compound further gave a solubility in data set [3] of 89 µM (≈ 42.2 µg/mL). The compound also showed an IC50 at PRMT5/MEP50 complex of 10.1 µM.

As to `Cc1ccc(NC(=O)Cn2ncc(Cl)c(Cl)c2=O)nc1S(=O)(=O)NCCc1ccccn1`, the Stabilty in data set [1] is 96%; in data set [2], 75%. This compound came in with a solubility in data set [3] of 5 µM (≈ 2.49 µg/mL). In addition, the IC50 on PRMT5/MEP50 complex is 4.5 µM.

In turn, `CCc1ccc(NC(=O)Cn2ncc(Cl)c(Cl)c2=O)cc1S(=O)(=O)NCCc1ccccn1` displayed a solubility in data set [3] of 12 µM (≈ 6.12 µg/mL). Moreover, the IC50 on PRMT5/MEP50 complex is 4.2 µM.

Turning to `Cc1ccc(NC(=O)Cn2ncc(Cl)c(Cl)c2=O)cc1S(=O)(=O)NCCc1ccccn1`, the result in data set [5] and in data set [6] was inactive. Also, the IC50 in data set [7] is more than 100 µM; at PRMT5/MEP50 complex it was 2.2 µM. In addition, in data set [4], the Ki stood at 8 µM. Besides, the result in data set [8] and in [9] was Active.

On to `COc1ccc(NC(=O)Cn2ncc(Cl)c(Cl)c2=O)cc1S(=O)(=O)NCCc1ccccn1`, for which, in [3], the solubility is 96 µM (≈ 49.2 µg/mL). At PRMT5/MEP50 complex, this compound gave an IC50 of 23.3 µM.

Take `Cc1ccc(NC(=O)[C@@H](C)n2ncc(Cl)c(Cl)c2=O)cc1S(=O)(=O)NCCc1ccccn1`: the Kinact in data set [10] was found to be 1.05 min⁻¹. For the same compound, the Stabilty is 95% in data set [1] and 97% in data set [2]. Moreover, in [11], the Ratio is 226 M⁻¹ s⁻¹. The solubility in data set [3] was determined as 70 µM (≈ 35.7 µg/mL). In data set [4], the Ki turned out to be 78 µM. This compound also came in with an IC50 at PRMT5/MEP50 complex of 55.4 µM.

`Cc1ccc(NC(=O)Cn2ncc(Cl)c(Cl)c2=O)cc1S(=O)(=O)N(C)C`: the IC50 at PRMT5/MEP50 complex is 14.1 µM.

On to `CN(C)S(=O)(=O)N1CCCC(NC(=O)Cn2ncc(Cl)c(Cl)c2=O)C1` (stereo not given), for which the solubility in [3] turned out to be 98 µM (≈ 40.4 µg/mL). The same compound had an IC50 at PRMT5/MEP50 complex of more than 200 µM.

Regarding `Cc1ccc(NC(=O)[C@H](C)n2ncc(Cl)c(Cl)c2=O)cc1S(=O)(=O)NCCc1ccccn1`, the Kinact in data set [10] is 1.95 min⁻¹. Also, the Stabilty in data set [1] and in data set [2] was 92% throughout. For the same compound, in [11], the Ratio worked out at 14600 M⁻¹ s⁻¹. For the same compound, the solubility in [3] worked out at 64 µM (≈ 32.7 µg/mL). The Ki in data set [4] amounted to 2 µM. This compound showed an IC50 on PRMT5/MEP50 complex of 0.3 µM.

On to `Cc1ncc(NC(=O)Cn2ncc(Cl)c(Cl)c2=O)cc1S(=O)(=O)N1CCCN(C)CC1`, for which the results for the Stabilty in [1] and in data set [2] were 70% and 3%, respectively. Besides, in [3], the solubility was 96 µM (≈ 47 µg/mL). For the same compound, the half-inhibitory concentration (IC50) on PRMT5/MEP50 complex was more than 200 µM.

`Cc1ccc(NC(=O)Cn2ncc(Cl)c(Cl)c2=O)c(C)c1S(=O)(=O)NCCc1ccccn1`: in data set [3], the solubility was determined as 7.8 µM (≈ 3.98 µg/mL). The same compound gave an IC50 on PRMT5/MEP50 complex of 39 µM.

For `Cc1ccc(NC(=O)Cn2nccc(Cl)c2=O)cc1S(=O)(=O)NCCc1ccccn1`, the values for the IC50 (in data set [12]; on PRMT5/MEP50 complex) were more than 100 µM and more than 200 µM, respectively.

Source of the values: ChEMBL document CHEMBL4825730, “Discovery of a First-in-Class Inhibitor of the PRMT5-Substrate Adaptor Interaction” (J Med Chem, 2021).
